ChEMBL document CHEMBL5154742, “Thiosugar naphthalene diimide conjugates: G-quadruplex ligands with antiparasitic and anticancer activity” (Eur J Med Chem, 2022)
The source made the active and inactive calls. No cut-off for these calls is given here.

Legend:
Trypanosoma brucei = test: Antitrypanosomal activity against Trypanosoma brucei incubated for 72 hrs by alamar blue dye based fluorimetry analysis; format: functional, organism-based
Method in brief: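 Bloodstream-form T. brucei S16 (Lister 427, MiTat 1.2), 1×10^3 per well in HMI-9 with 20% hiFBS, exposed to increasing compound concentrations for 72 h at 37 °C, 5% CO2. Resazurin then added for 4 h, cells lysed with SDS, fluorescence read at ex 550/em 590 nm. IC50 from four-parameter logistic fit; three independent runs, each in triplicate.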

Leishmania major = test: Antileishmanial activity against Leishmania major (MHOM/IL/80/Friedlin) promastigotes assessed as reduction in parasite growth incubated for 72 hrs by MTT assay; format: functional, organism-based
Method in brief: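 L. major Friedlin promastigotes, 1×10^6/mL in modified RPMI-1640 with 10% hiFBS, exposed to increasing compound concentrations for 72 h at 28 °C; proliferation read by MTT; IC50 from four-parameter logistic fit versus untreated controls.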

HT-29 = test: Cytotoxicity against human HT-29 cells assessed as reduction in cell viability incubated for 48 hrs by MTT assay; format: functional, cell-based; conditions: HT-29, 48 h
Method in brief: (§1)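 MTT assay: 5×10^3 cells per well in DMEM with 10% hiFBS (4.5 g/L glucose for HT-29, 1 g/L for MRC-5), exposed to increasing compound concentrations for 48 h at 37 °C. MTT added for 4 h, formazan dissolved in DMSO, absorbance read at 575 nm. IC50 from four-parameter logistic fit.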

[1] = Selectivity index, ratio of IC50 for cytotoxicity against human MRC5 cells to IC50 for antitrypanosomal activity against Trypanosoma brucei; format: toxicity, cell-based; conditions: MRC5 cells versus Trypanosoma brucei, read-out: Selectivity Index
Method in brief: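 Selectivity index: MRC-5 IC50 divided by T. brucei IC50.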

[2] = Selectivity index, ratio of IC50 for cytotoxicity against human MRC5 cells to IC50 for antileishmanial activity against Leishmania major (MHOM/IL/80/Friedlin) promastigotes; format: toxicity, cell-based; conditions: read-out: Selectivity Index
Method in brief: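 Selectivity index: MRC-5 IC50 divided by L. major promastigote IC50.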

[3] = Selectivity index, ratio of IC50 for human MRC5 cells to IC50 for human HT-29 cells; format: toxicity; conditions: MRC5 cells versus HT-29 cells, read-out: Selectivity Index
Method in brief: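 Selectivity index: MRC-5 IC50 divided by HT-29 IC50.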

[4] = Drug uptake in Trypanosoma brucei at 10 uM incubated for 2 hrs by fluorescence based multiplate reader method; format: ADME
[5] = Cytotoxicity against human MRC5 cells assessed as reduction in cell viability incubated for 48 hrs by MTT assay; format: toxicity, cell-based; method in brief: as §1
[6] = Drug uptake in human MRC5 cells at 10 uM incubated for 2 hrs by fluorescence based multiplate reader method; format: ADME, cell-based; conditions: mrc5, 2 h
Method in brief: (§2)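 225,000 trypsinized cells incubated with 10 μM compound in 0.75 mL medium for 2 h at 37 °C; washed three times with PBS, lysed in 3% SDS and sonicated. NDI fluorescence read at ex 485/em 535 nm, quantified against a calibration curve in cell lysate and normalized to BCA protein. Reported as % of compound added.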

[7] = Drug localization in cytoplasm of Trypanosoma brucei at 5 uM incubated for 30 to 120 mins by DAPI staining based fluorescence microscopic analysis; format: ADME, subcellular; conditions: time 30-120 min
Method in brief: (§3)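 T. brucei at 1×10^7/mL exposed to 5 μM compound in FBS-free medium for 30 and 120 min at 37 °C; fixed in cold 4% paraformaldehyde, DAPI-stained and imaged by widefield microscopy. Compound excited with the 542–566 filter and emission collected at 578–610 nm.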

Quadruplex DNA [8] = test: Binding affinity to human G-quadruplex telomeric DNA F21T (5'-duplex GGG TTAGGG TTAGGG TTAGGG-3') assessed as change in melting temperature at 1 uM incubated for 5 min by FRET assay; format: nucleic-acid assay
Method in brief: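 Fluorescently labelled oligonucleotide annealed (95 °C, 5 min) in 10 mM lithium cacodylate/90 mM LiCl, pH 7.2; 0.2 μM final, with or without ligand. Held 5 min at 25 °C, then heated 0.5 °C/min to 95 °C. Tm taken at normalized signal 0.5; ΔTm = Tm with ligand minus Tm without. Tested in duplicate.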

[9] = Drug localization in nucleus of Trypanosoma brucei at 5 uM incubated for 30 to 120 mins by DAPI staining based fluorescence microscopic analysis; format: ADME, subcellular; conditions: time 30-120 min; method in brief: as §3
[10] = Drug localization in nucleus of human HT-29 cells at 25 uM incubated for 30 to 120 mins by DAPI staining based fluorescence microscopic analysis; format: ADME, subcellular; conditions: ht-29, 25 µM, time 30-120 min
Method in brief: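 HT-29 cells grown 24 h on coverslips in FBS-free medium, then exposed to 25 μM compound for 30 or 120 min at 37 °C. Mounted in DAPI medium and imaged by widefield fluorescence microscopy; compound emission collected at 578–610 nm, DAPI at 437–474 nm.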

[11] = Drug uptake in human HT-29 cells at 10 uM incubated for 2 hrs by fluorescence based multiplate reader method; format: ADME, cell-based; conditions: ht-29, 2 h; method in brief: as §2
Quadruplex DNA [12] = test: Binding affinity to parallel G-quadruplex DNA TGGGGT TGGGGT TGGGGT TGGGGT (unknown origin) by mass spectrometric analysis; format: nucleic-acid assay
Method in brief: (§4)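 Native ESI-FTICR MS in negative ion mode under soft conditions, in 100 mM ammonium acetate; DNA at 5 μM with ligand at 10 μM.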

Quadruplex DNA [13] = test: Binding affinity to human G-quadruplex telomeric DNA F21T (5'-duplex GGG TTAGGG TTAGGG TTAGGG-3') by mass spectrometric analysis; format: nucleic-acid assay; method in brief: as §4

SMILES	IC50 (Trypanosoma brucei) [µM]	IC50 (Leishmania major) [µM]	IC50 (HT-29) [µM]	selectivity ratio [1]	selectivity ratio [2]	selectivity ratio [3]	Drug uptake [4] [%]	IC50 at 48 h [5] [µM]	Drug uptake [6] [%]	Drug uptake [7]	ΔTm (Quadruplex DNA [8]) [°C]	Drug uptake [9]	Drug uptake [10]	Drug uptake [11] [%]	Activity (Quadruplex DNA [12])	Activity (Quadruplex DNA [13])
CN(C)CCCN1C(=O)c2ccc3c4c(c(NCc5cn(CCS[C@H]6O[C@H](CO)[C@@H](O)[C@H](O)[C@@H]6O)nn5)cc(c24)C1=O)C(=O)N(CCCN(C)C)C3=O	0.08	1.52	0.88	34.7	1.8	3.2	6.1	2.78	–	–	–	–	–	–	–	–
O=C1c2ccc3c4c(c(NCc5cn(CCS[C@@H]6O[C@H](CO)[C@@H](O)[C@H](O)[C@H]6O)nn5)cc(c24)C(=O)N1CCN1CCOCC1)C(=O)N(CCN1CCOCC1)C3=O	1.18	30.2	28.9	30.3	1.2	1.2	–	35.7	–	–	–	–	–	–	–	–
O=C1c2ccc3c4c(c(NCc5cn(CCS[C@H]6O[C@H](CO)[C@@H](O)[C@H](O)[C@@H]6O)nn5)cc(c24)C(=O)N1CCN1CCOCC1)C(=O)N(CCN1CCOCC1)C3=O	0.73	21.7	3.39	31	1.1	6.7	3.2	22.6	–	–	–	–	–	–	–	–
CN(C)CCCN1C(=O)c2ccc3c4c(c(NCc5cn(CCO[C@H]6O[C@H](CO)[C@@H](O)[C@H](O)[C@@H]6O)nn5)cc(c24)C1=O)C(=O)N(CCCN(C)C)C3=O	0.05	0.3	0.43	19	3.2	2.2	8.1	0.95	–	–	–	–	–	–	–	–
O=C1c2ccc3c4c(c(NCc5cn(CCO[C@@H]6O[C@H](CO)[C@@H](O)[C@H](O)[C@H]6O)nn5)cc(c24)C(=O)N1CCN1CCOCC1)C(=O)N(CCN1CCOCC1)C3=O	0.31	10.5	1.75	25.3	0.7	4.5	–	7.86	–	–	–	–	–	–	–	–
CN(C)CCCN1C(=O)c2ccc3c4c(c(NCc5cn(CCO[C@@H]6O[C@H](CO)[C@@H](O[C@H]7O[C@H](CO)[C@@H](O)[C@H](O)[C@H]7O)[C@H](O)[C@H]6O)nn5)cc(c24)C1=O)C(=O)N(CCCN(C)C)C3=O	0.06	0.8	0.48	30	2.3	3.8	7	1.8	25.5	Active	10	Active	Active	20.9	–	–
CN(C)CCCN1C(=O)c2ccc3c4c(c(NCc5cn(CCO[C@@H]6O[C@H](CO)[C@H](O)[C@H](O)[C@H]6O)nn5)cc(c24)C1=O)C(=O)N(CCCN(C)C)C3=O	0.05	13.9	0.5	38.8	0.14	3.9	–	1.94	–	–	10	–	–	–	Active	Active
O=C1c2ccc3c4c(c(NCc5cn(CCS[C@@H]6O[C@H](CO)[C@@H](O[C@H]7O[C@H](CO)[C@@H](O)[C@H](O)[C@H]7O)[C@H](O)[C@H]6O)nn5)cc(c24)C(=O)N1CCN1CCOCC1)C(=O)N(CCN1CCOCC1)C3=O	3.04	> 50	13.7	> 16	–	> 3.6	6.7	> 50	3.3	–	–	–	–	3.5	–	–
O=C1c2ccc3c4c(c(NCc5cn(CCO[C@H]6O[C@H](CO)[C@@H](O)[C@H](O)[C@@H]6O)nn5)cc(c24)C(=O)N1CCN1CCOCC1)C(=O)N(CCN1CCOCC1)C3=O	2.1	> 50	8.52	14.5	–	3.6	4.2	30.5	–	–	–	–	–	–	–	–
CN(C)CCCN1C(=O)c2ccc3c4c(c(NCc5cn(CCS[C@@H]6O[C@H](CO)[C@@H](O)[C@H](O)[C@H]6O)nn5)cc(c24)C1=O)C(=O)N(CCCN(C)C)C3=O	0.05	1.38	0.75	55	2	3.7	–	2.75	–	–	–	–	–	–	–	–
O=C1c2ccc3c4c(c(NCc5cn(CCO[C@@H]6O[C@H](CO)[C@@H](O[C@H]7O[C@H](CO)[C@@H](O)[C@H](O)[C@H]7O)[C@H](O)[C@H]6O)nn5)cc(c24)C(=O)N1CCN1CCOCC1)C(=O)N(CCN1CCOCC1)C3=O	3.32	> 50	13	> 15	–	> 3.8	6.1	> 50	0.8	–	–	–	–	3.2	–	–
CN(C)CCCN1C(=O)c2ccc3c4c(c(NCc5cn(CCS[C@@H]6O[C@H](CO)[C@H](O)[C@H](O)[C@H]6O)nn5)cc(c24)C1=O)C(=O)N(CCCN(C)C)C3=O	0.04	0.74	0.35	38.7	2.1	4.4	–	1.55	–	–	10	–	–	–	Active	Active
CN(C)CCCN1C(=O)c2ccc3c4c(c(NCc5cn(CCO[C@@H]6O[C@H](CO)[C@@H](O)[C@H](O)[C@H]6O)nn5)cc(c24)C1=O)C(=O)N(CCCN(C)C)C3=O	0.08	0.79	0.46	11.5	1.2	2	–	0.92	–	–	–	–	–	–	–	–
